Laboratory results from PMC11729038 (Bioorganic & medicinal chemistry letters, 2024).
One block for each compound: values may come before it.

What was measured:
[1] = Reaction of electrophiles with CoASH, adduct formation monitored by LC-MS; format: physicochemical; settings: for kforward, reaction with CoASH: 25 °C, pH 7.5 phosphate buffer, 2 mM each of CoASH and electrophile, 1 mM TCEP, 5% MeOH, same with and without 1.2 μM AANAT
In short: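 Uncatalyzed electrophile–CoASH reactions contained 5% MeOH for electrophile dissolution. CoASH adduct formation was followed over time by LC-MS. Rate constants came from global kinetic fitting of product accumulation. Upper and lower bounds were set within a 0.83 relative error threshold.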

melatonin receptors = settings: cited from earlier work
[2] = cited from earlier work
sheep AANAT enzyme = settings: truncated bisubstrate inhibitor versus 2; cited from earlier work
human AANAT enzyme = settings: cited from earlier work
AANAT = AANAT (Ovis aries, UniProt Q29495); experiment: AANAT enzymatic; format: biochemical, Ovis aries (sheep); settings: for Fold less potent than 1 (AANAT IC50): relative to compound 1; for Inhibition of AANAT at 10 μM test compound concentration: sheep AANAT
AANAT, sequence (Q29495 whole entry): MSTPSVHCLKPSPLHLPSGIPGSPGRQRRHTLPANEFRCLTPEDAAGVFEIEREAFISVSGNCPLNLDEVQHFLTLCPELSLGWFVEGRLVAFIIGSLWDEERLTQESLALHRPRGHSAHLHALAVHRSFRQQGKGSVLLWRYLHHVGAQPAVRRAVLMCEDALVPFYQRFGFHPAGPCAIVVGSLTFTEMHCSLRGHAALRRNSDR

SMILES: O=C(CBr)NCCc1c[nH]c2ccccc12 [Compound 1, bromoacetyltryptamine, reference compound]
Second order rate constant, reaction with CoASH ([1]; pH 6.8, absence of AANAT): 0.0218 M⁻¹ s⁻¹
Effect of AANAT on rate of reaction with CoASH ([1]; pH 7.5): the same in the presence and absence of AANAT
Selectivity against melatonin receptors (melatonin receptors): lack selectivity

SMILES: CC(C)(CO[P@@](=O)(O)O[P@@](=O)(O)OC[C@H]1O[C@@H](n2cnc3c(N)ncnc32)[C@H](O)[C@@H]1OP(=O)(O)O)[C@@H](O)C(=O)NCCC(=O)NCCSCC(=O)NCCc1c[nH]c2ccccc12 [Compound 2]
Cell permeability [2]: poor cell permeability

SMILES: CC(C)(COP(=O)(O)OP(=O)(O)OC[C@H]1O[C@@H](n2cnc3c(N)ncnc32)[C@H](O)[C@@H]1OP(=O)(O)O)[C@@H](O)C(=O)NCCC(=O)NCCSC(=O)NCCc1c[nH]c2ccccc12 [Compound 3a]
Fold less potent than 2 (reported) (sheep AANAT enzyme): 4 X

SMILES: O=C(CBr)NCCc1csc2ccc(O)cc12 [Compound 6]
Selectivity against melatonin receptors (melatonin receptors): lack selectivity

SMILES: C=CC(=O)NCCc1csc2ccc(OC)cc12 [Compound 7]
Fold less potent than bromoacetyl analog 5 (reported IC50) (human AANAT enzyme): 40 X

Fold less potent than 1 (AANAT IC50) (AANAT): 6 X
SMILES: O=C(CBr)NCc1c[nH]c2ccccc12 [Compound 8]

Fold less potent than 1 (AANAT IC50) (AANAT): 6 X
SMILES: O=C(CBr)NCCCc1c[nH]c2ccccc12 [Compound 9]

SMILES: C=CC(=O)NCc1c[nH]c2ccccc12 [Compound 10]
kforward, reaction with CoASH [1]: 0.00026 M⁻¹ s⁻¹
Reaction rate with CoASH at pH 6.8 relative to pH 7.5 ([1]; pH 6.8, in the presence of enzyme): several times slower than at pH 7.5

Inhibition of AANAT at 10 μM test compound concentration (AANAT): inactive
SMILES: C=CC(=O)NCCc1c[nH]c2ccccc12 [Compound 11]
kforward, reaction with CoASH [1]: 0.000146 M⁻¹ s⁻¹

Inhibition of AANAT at 10 μM test compound concentration (AANAT): inactive
SMILES: C=CS(=O)(=O)NCc1c[nH]c2ccccc12 [Compound 12]
kforward, reaction with CoASH [1]: 0.00435 M⁻¹ s⁻¹

Inhibition of AANAT at 10 μM test compound concentration (AANAT): inactive
SMILES: C=CS(=O)(=O)NCCc1c[nH]c2ccccc12 [Compound 13]
kforward, reaction with CoASH [1]: 0.00183 M⁻¹ s⁻¹
